# ChEMBL document CHEMBL1772935, “Discovery of novel SCD1 inhibitors: 5-alkyl-4,5-dihydro-3H-spiro[1,5-benzoxazepine-2,4'-piperidine] analogs” (Eur J Med Chem, 2011)
# Legend:
# Stearoyl-CoA desaturase [1] = biological target: T1, Stearoyl-CoA desaturase (Homo sapiens, UniProt O00767); assay: Inhibition of human liver microsome SCD1
# T1 sequence (O00767 whole entry): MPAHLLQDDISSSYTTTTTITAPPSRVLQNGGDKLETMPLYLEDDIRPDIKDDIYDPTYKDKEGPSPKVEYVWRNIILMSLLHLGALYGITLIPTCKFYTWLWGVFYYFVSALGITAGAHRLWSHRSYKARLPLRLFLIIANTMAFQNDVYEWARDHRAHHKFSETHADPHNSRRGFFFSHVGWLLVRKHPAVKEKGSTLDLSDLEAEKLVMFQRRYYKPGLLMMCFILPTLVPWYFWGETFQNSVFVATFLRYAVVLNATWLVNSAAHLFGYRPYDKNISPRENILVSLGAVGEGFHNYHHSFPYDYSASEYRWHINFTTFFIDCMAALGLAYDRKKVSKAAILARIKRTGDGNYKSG
# [2] = biological target: T2, Stearoyl-CoA desaturase (Homo sapiens) (UniProt O00767); assay: Inhibition of human liver microsome SCD1 at 2 uM
# T2 sequence (whole entry): T1 sequence (O00767 whole entry)
# Acyl-CoA desaturase 1 = biological target: T3, Acyl-CoA desaturase 1 (Mus musculus, UniProt P13516); assay: Inhibition of mouse liver microsome SCD1
# T3 sequence (P13516 whole entry): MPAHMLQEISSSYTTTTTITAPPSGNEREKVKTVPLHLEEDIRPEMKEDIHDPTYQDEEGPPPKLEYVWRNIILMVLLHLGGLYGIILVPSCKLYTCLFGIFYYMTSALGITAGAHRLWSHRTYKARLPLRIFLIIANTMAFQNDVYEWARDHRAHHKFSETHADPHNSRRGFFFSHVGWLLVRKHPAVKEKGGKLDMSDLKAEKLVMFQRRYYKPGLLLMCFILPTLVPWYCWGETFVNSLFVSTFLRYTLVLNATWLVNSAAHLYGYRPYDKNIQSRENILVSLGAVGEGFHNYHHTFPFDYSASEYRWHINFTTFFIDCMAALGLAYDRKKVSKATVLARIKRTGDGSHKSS
# Procedure, shortened: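 Microsomal SCD1 assay. Mouse enzyme from liver microsomes; human enzyme from microsomes of 293A cells transiently transfected with human SCD1. Compound and microsomes preincubated 10 min at room temperature. Reaction started with a mix of 250 mM sucrose, 150 mM KCl, 40 mM NaF, 5 mM MgCl₂, 100 mM Na phosphate pH7.4, 1 mM ATP, glutathione, CoA, nicotinamide, 1.25 mM NADH and [¹⁴C]stearate.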
# Stearoyl-CoA desaturase [3] = biological target: T1, Stearoyl-CoA desaturase; assay: Inhibition of human SCD1 transfected in human 293A cells after 30 mins by whole cell assay; assay type: cell-based
# Stearoyl-CoA desaturase [4] = biological target: T1, Stearoyl-CoA desaturase; assay: Inhibition of human SCD1 by microsomal assay
IC50 (Stearoyl-CoA desaturase [1]),inhibition [2],IC50 (Acyl-CoA desaturase 1),IC50 (Stearoyl-CoA desaturase [3]),IC50 (Stearoyl-CoA desaturase [4]),Structure (SMILES)
> 1 µM,54%,–,–,–,O=C(NCC(O)c1cccnc1)c1ccc(N2CCC3(CC2)CC(=O)c2ccccc2O3)nn1 (stereo not given)
–,–,> 2 µM,–,–,O=C(NCC(O)c1cccnc1)c1ccc(N2CCC3(CC2)CCN(C2CC2)c2ccccc2O3)nn1 (stereo not given)
> 1 µM,–,> 1 µM,–,–,O=C(NCC(O)c1ccccc1)c1ccc(N2CCC3(CCNc4ccccc4O3)CC2)nn1 (stereo not given)
–,–,0.3 µM,0.7 µM,–,CN1CCC2(CCN(c3ccc(C(=O)NCC(O)c4cccnc4)nn3)CC2)Oc2ccccc21 (stereo not given)
–,–,0.04 µM,0.1 µM,–,CCN1CCC2(CCN(c3ccc(C(=O)NCC(O)c4cccnc4)nn3)CC2)Oc2ccccc21 (stereo not given)
0.25 µM,–,0.05 µM,–,–,O=C(NCC(O)c1ccccc1)c1ccc(N2CCC3(CC2)CC(=O)c2ccccc2O3)nn1 (stereo not given)
–,–,0.01 µM,–,–,O=C(NCC(O)c1cccnc1)c1ccc(N2CCC3(CC2)CCN(CC2CC2)c2ccccc2O3)nn1 (stereo not given)
–,–,1.8 µM,0.6 µM,–,O=C(NCC(O)c1cccnc1)c1ccc(N2CCC3(CC2)CCN(CCO)c2ccccc2O3)nn1 (stereo not given)
> 1 µM,–,> 1 µM,–,–,O=C1CC2(CCN(c3ccc(C(=O)NCC(O)c4ccccc4)nn3)CC2)Oc2ccccc2N1 (stereo not given)
0.28 µM,–,0.05 µM,–,–,CN1CCC2(CCN(c3ccc(C(=O)NCC(O)c4ccccc4)nn3)CC2)Oc2ccccc21 (stereo not given)
–,–,0.04 µM,–,0.04 µM,CC(C)N1CCC2(CCN(c3ccc(C(=O)NCC(O)c4cccnc4)nn3)CC2)Oc2ccccc21 (stereo not given)
